Results published in ChEMBL document CHEMBL4043093, “2-Oxo-3, 4-dihydropyrimido[4, 5-d]pyrimidinyl derivatives as new irreversible pan fibroblast growth factor receptor (FGFR) inhibitors” (Eur J Med Chem, 2017).

Key:
[1] = molecular target: Tyrosine-protein kinase ZAP-70 (Homo sapiens) (UniProt P43403); assay: Inhibition of wild-type human partial length ZAP70 (D20 to G299 residues) expressed in HEK293 cells assessed as residual activity at 1000 nM after 30 mins by Kinomescan method relative to control; type: cell-based
[2] = molecular target: Peripheral plasma membrane protein CASK (Homo sapiens) (UniProt O14936); assay: Inhibition of wild-type human partial length CASK (M1 to H315 residues) expressed in HEK293 cells assessed as residual activity at 1000 nM after 30 mins by Kinomescan method relative to control; type: cell-based
[3] = molecular target: SRSF protein kinase 1 (Homo sapiens) (UniProt Q96SB4); assay: Inhibition of wild-type human full length SRPK1 (M1 to S655 residues) expressed in Escherichia coli BL21 assessed as residual activity at 1000 nM after 30 mins by Kinomescan method relative to control
[4] = molecular target: Cyclin-dependent kinase 11B (Homo sapiens) (UniProt P21127); assay: Inhibition of wild-type human partial length CDC2L1 (P353 to G692 residues) expressed in Escherichia coli BL21 assessed as residual activity at 1000 nM after 30 mins by Kinomescan method relative to control
[5] = molecular target: Serine/threonine-protein kinase 10 (Homo sapiens) (UniProt O94804); assay: Inhibition of wild-type human partial length LOK (E16 to V314 residues) expressed in Escherichia coli BL21 assessed as residual activity at 1000 nM after 30 mins by Kinomescan method relative to control
[6] = molecular target: Serine/threonine-protein kinase PLK2 (Homo sapiens) (UniProt Q9NYY3); assay: Inhibition of wild-type human partial length PLK2 (H58 to F354 residues) expressed in HEK293 cells assessed as residual activity at 1000 nM after 30 mins by Kinomescan method relative to control; type: cell-based
Sequence of Serine/threonine-protein kinase PLK2 (Homo sapiens) (Q9NYY3 whole entry, looked up, the tested form may be a part): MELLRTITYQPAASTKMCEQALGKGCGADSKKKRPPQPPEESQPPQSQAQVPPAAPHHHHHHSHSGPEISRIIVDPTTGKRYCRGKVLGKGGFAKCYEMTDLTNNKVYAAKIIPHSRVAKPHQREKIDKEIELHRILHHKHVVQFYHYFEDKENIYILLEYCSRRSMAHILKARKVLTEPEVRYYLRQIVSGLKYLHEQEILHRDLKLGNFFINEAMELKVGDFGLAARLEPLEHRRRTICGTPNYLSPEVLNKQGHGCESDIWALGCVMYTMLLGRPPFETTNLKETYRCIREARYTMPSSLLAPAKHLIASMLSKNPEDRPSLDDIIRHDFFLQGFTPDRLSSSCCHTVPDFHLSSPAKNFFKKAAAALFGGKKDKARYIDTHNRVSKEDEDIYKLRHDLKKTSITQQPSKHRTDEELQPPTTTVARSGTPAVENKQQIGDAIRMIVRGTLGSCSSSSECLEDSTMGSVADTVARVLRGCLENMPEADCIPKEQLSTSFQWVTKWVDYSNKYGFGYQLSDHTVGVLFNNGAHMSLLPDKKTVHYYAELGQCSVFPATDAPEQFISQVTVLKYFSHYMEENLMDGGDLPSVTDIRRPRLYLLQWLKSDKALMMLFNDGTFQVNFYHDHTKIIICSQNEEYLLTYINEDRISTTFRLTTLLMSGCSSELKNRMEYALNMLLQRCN

[7] = molecular target: Receptor tyrosine-protein kinase erbB-2 (Homo sapiens) (UniProt P04626); assay: Inhibition of wild-type human partial length ERBB2 (K646 to V1225 residues) expressed in HEK293 cells assessed as residual activity at 1000 nM after 30 mins by Kinomescan method relative to control; type: cell-based
[8] = molecular target: Mitogen-activated protein kinase kinase kinase 3 (Homo sapiens) (UniProt Q99759); assay: Inhibition of wild-type human partial length MAP3K3 (E320 to Y626 residues) expressed in HEK293 cells assessed as residual activity at 1000 nM after 30 mins by Kinomescan method relative to control; type: cell-based
[9] = molecular target: Proto-oncogene tyrosine-protein kinase receptor Ret (Homo sapiens) (UniProt P07949); assay: Inhibition of wild-type human partial length RET (E713 to D1014 residues) expressed in Escherichia coli BL21 assessed as residual activity at 1000 nM after 30 mins by Kinomescan method relative to control
[10] = molecular target: NT-3 growth factor receptor (Homo sapiens) (UniProt Q16288); assay: Inhibition of wild-type human partial length TRKC (Q531 to G825 residues) expressed in HEK293 cells assessed as residual activity at 1000 nM after 30 mins by Kinomescan method relative to control; type: cell-based
Sequence of NT-3 growth factor receptor (Homo sapiens) (Q16288 32-839 limits assumed): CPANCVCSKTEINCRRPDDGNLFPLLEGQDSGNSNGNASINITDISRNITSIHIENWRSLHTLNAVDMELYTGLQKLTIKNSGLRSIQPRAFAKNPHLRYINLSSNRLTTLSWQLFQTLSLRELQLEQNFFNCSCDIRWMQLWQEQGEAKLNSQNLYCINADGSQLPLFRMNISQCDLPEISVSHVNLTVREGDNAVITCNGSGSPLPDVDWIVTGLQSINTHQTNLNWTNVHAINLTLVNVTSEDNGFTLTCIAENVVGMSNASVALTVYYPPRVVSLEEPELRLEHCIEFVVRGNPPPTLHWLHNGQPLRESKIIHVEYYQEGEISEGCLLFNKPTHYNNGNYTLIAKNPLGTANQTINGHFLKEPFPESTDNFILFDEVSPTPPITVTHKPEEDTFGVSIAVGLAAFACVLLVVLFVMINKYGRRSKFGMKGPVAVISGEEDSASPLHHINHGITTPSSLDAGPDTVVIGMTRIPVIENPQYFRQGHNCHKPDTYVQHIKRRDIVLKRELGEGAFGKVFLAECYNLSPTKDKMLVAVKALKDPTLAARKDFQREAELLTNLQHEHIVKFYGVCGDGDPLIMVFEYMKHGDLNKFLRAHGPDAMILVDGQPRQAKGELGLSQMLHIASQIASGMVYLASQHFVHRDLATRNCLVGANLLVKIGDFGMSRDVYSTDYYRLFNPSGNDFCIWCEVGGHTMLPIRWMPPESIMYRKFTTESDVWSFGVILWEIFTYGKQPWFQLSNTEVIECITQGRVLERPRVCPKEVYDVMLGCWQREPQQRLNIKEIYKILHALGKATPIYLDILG

[11] = molecular target: Ephrin type-B receptor 1 (Homo sapiens) (UniProt P54762); assay: Inhibition of wild-type human partial length EPHB1 (P589 to T911 residues) expressed in Escherichia coli BL21 assessed as residual activity at 1000 nM after 30 mins by Kinomescan method relative to control
[12] = molecular target: Ephrin type-A receptor 3 (Homo sapiens) (UniProt P29320); assay: Inhibition of wild-type human partial length EPHA3 (D604 to K889 residues) expressed in Escherichia coli BL21 assessed as residual activity at 1000 nM after 30 mins by Kinomescan method relative to control
Sequence of Ephrin type-A receptor 3 (Homo sapiens) (P29320 whole entry, the tested form may be a part): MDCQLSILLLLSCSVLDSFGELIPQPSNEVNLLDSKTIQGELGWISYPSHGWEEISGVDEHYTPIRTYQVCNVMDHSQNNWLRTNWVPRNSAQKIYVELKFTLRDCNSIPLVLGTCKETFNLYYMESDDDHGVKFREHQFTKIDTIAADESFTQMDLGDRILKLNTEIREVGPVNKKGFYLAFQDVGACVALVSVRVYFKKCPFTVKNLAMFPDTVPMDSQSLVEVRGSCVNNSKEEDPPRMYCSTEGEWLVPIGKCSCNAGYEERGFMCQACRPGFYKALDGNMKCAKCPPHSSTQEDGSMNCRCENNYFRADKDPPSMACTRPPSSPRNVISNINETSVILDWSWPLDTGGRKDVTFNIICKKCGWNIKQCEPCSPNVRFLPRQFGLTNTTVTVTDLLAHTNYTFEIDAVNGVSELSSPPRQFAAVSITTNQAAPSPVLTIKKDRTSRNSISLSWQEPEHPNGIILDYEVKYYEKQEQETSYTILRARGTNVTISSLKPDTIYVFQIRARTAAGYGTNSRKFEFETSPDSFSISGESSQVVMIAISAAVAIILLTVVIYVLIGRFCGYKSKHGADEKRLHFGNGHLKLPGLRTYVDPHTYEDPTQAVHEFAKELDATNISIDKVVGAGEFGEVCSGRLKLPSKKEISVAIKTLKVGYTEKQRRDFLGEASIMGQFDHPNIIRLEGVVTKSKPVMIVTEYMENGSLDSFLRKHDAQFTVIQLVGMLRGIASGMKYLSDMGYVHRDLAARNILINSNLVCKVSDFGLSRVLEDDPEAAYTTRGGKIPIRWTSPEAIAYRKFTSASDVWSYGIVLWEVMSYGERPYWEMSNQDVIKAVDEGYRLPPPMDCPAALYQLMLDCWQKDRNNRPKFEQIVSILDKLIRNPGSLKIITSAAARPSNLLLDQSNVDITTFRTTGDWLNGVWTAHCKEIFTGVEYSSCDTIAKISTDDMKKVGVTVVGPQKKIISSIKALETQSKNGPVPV

[13] = molecular target: MAP/microtubule affinity-regulating kinase 3 (Homo sapiens) (UniProt P27448); assay: Inhibition of wild-type human full length MARK3 (M1 to L729 residues) expressed in Escherichia coli BL21 assessed as residual activity at 1000 nM after 30 mins by Kinomescan method relative to control
Sequence of MAP/microtubule affinity-regulating kinase 3 (Homo sapiens) (P27448 whole entry, looked up, the tested form may be a part): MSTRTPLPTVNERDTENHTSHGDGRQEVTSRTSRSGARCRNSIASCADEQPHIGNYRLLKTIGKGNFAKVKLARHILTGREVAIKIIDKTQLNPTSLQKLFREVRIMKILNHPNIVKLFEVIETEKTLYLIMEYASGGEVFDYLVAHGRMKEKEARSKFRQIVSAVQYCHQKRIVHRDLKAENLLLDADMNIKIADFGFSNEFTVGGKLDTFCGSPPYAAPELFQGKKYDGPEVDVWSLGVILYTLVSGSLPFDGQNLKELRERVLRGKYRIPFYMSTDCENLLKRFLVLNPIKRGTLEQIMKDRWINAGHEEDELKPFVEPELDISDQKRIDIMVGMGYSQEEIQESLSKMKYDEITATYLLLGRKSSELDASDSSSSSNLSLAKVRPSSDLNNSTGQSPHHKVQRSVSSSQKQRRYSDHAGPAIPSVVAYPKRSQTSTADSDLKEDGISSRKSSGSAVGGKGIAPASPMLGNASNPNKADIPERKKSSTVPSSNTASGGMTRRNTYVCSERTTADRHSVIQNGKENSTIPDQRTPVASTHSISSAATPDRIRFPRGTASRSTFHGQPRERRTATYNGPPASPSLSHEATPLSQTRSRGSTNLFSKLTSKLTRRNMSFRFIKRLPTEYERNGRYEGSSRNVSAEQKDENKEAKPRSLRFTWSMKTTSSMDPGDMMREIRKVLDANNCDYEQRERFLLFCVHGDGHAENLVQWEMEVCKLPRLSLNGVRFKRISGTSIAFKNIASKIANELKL
Method in brief: (§1)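 Single-concentration screen at 1 µM across a 456-kinase KINOMEscan panel. The read-out is Percent Control for each kinase.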

[14] = molecular target: Insulin receptor-related protein (Homo sapiens) (UniProt P14616); assay: Inhibition of wild-type human partial length INSRR (R950 to E1278 residues) expressed in Escherichia coli BL21 assessed as residual activity at 1000 nM after 30 mins by Kinomescan method relative to control
[15] = molecular target: Serine/threonine-protein kinase WNK1 (Homo sapiens) (UniProt Q9H4A3); assay: Inhibition of wild-type human partial length WNK1 (Q194 to A490 residues) expressed in HEK293 cells assessed as residual activity at 1000 nM after 30 mins by Kinomescan method relative to control; type: cell-based
[16] = molecular target: Serine/threonine-protein kinase NLK (Homo sapiens) (UniProt Q9UBE8); assay: Inhibition of wild-type human full length NLK (M13 to E527 residues) expressed in Escherichia coli BL21 assessed as residual activity at 1000 nM after 30 mins by Kinomescan method relative to control; method in brief: as §1
Sequence of Serine/threonine-protein kinase NLK (Homo sapiens) (Q9UBE8 whole entry, the tested form may be a part): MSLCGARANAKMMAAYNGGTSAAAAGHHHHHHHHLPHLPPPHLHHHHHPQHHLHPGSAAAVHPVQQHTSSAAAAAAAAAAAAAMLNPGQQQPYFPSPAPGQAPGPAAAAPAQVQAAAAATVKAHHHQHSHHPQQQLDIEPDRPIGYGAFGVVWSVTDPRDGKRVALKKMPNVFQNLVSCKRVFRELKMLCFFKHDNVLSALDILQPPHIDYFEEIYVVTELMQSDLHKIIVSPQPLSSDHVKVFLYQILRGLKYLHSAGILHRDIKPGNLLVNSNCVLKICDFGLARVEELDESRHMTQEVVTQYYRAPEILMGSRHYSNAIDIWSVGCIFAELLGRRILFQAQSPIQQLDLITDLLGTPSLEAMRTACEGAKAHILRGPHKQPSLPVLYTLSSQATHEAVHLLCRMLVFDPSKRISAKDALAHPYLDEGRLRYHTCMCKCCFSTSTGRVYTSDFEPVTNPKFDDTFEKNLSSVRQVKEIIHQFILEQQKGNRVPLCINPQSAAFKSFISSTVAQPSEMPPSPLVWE

[17] = molecular target: Death-associated protein kinase 3 (Homo sapiens) (UniProt O43293); assay: Inhibition of wild-type human partial length DAPK3 (M1 to A277 residues) expressed in Escherichia coli BL21 assessed as residual activity at 1000 nM after 30 mins by Kinomescan method relative to control
[18] = molecular target: Wee1-like protein kinase 2 (Homo sapiens) (UniProt P0C1S8); assay: Inhibition of wild-type human partial length WEE2 (M204 to K492 residues) expressed in Escherichia coli BL21 assessed as residual activity at 1000 nM after 30 mins by Kinomescan method relative to control
Sequence of Wee1-like protein kinase 2 (Homo sapiens) (P0C1S8 whole entry, looked up, the tested form may be a part): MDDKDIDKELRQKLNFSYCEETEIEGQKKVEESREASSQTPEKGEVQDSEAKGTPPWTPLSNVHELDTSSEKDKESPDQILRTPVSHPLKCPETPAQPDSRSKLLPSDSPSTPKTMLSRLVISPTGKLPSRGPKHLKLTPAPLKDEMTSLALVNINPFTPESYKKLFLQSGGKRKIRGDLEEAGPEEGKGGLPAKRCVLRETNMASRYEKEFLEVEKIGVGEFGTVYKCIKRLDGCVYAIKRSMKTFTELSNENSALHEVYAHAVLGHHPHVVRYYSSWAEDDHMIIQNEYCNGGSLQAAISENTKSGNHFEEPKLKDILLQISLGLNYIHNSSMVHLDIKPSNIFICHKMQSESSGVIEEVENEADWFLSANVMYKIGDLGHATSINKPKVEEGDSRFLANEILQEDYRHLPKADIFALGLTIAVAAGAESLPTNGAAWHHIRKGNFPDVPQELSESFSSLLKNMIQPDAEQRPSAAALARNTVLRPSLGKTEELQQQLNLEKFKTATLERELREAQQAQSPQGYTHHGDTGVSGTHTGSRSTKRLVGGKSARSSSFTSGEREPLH

[19] = molecular target: Myosin light chain kinase family member 4 (Homo sapiens) (UniProt Q86YV6); assay: Inhibition of wild-type human partial length MYLK4 (V79 to S380 residues) expressed in Escherichia coli BL21 assessed as residual activity at 1000 nM after 30 mins by Kinomescan method relative to control
Sequence of Myosin light chain kinase family member 4 (Homo sapiens) (Q86YV6 whole entry, the tested form may be a part): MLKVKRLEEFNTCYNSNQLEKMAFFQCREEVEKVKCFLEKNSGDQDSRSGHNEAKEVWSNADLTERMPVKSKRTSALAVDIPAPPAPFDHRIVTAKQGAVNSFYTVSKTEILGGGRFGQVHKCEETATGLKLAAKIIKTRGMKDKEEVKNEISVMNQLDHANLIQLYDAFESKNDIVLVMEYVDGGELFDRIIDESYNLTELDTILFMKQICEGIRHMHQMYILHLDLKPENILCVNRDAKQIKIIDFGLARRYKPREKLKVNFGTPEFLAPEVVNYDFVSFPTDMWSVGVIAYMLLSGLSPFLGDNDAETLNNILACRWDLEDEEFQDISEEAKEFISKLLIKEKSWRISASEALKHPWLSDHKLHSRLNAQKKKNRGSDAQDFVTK

[20] = molecular target: Calcium/calmodulin-dependent protein kinase type II subunit delta (Homo sapiens) (UniProt Q13557); assay: Inhibition of wild-type human partial length CAMK2D (M1 to E329 residues) expressed in Escherichia coli BL21 assessed as residual activity at 1000 nM after 30 mins by Kinomescan method relative to control
[21] = molecular target: Tyrosine-protein kinase ABL1 (Homo sapiens) (UniProt P00519); assay: Inhibition of wild-type human phosphorylated ABL1 (S229 to K512 residues) expressed in HEK293 cells assessed as residual activity at 1000 nM after 30 mins by Kinomescan method relative to control; type: cell-based
[22] = molecular target: Tyrosine-protein kinase Lyn (Homo sapiens) (UniProt P07948); assay: Inhibition of wild-type human partial length LYN (C219 to Q511 residues) expressed in Escherichia coli BL21 assessed as residual activity at 1000 nM after 30 mins by Kinomescan method relative to control
[23] = molecular target: RAC-beta serine/threonine-protein kinase (Homo sapiens) (UniProt P31751); assay: Inhibition of wild-type human partial length AKT2 expressed in Escherichia coli BL21 assessed as residual activity at 1000 nM after 30 mins by Kinomescan method relative to control

COc1cc(OC)c(Cl)c(N2Cc3cnc(Nc4ccc(F)cc4)nc3N(C3CCN(C(=O)/C=C/CN(C)C)CC3)C2=O)c1Cl
Activity [1]: 85%
Activity [2]: 96%
Activity [3]: 80%
Activity [4]: 100%
Activity [5]: 34%
Activity [6]: 100%
Activity [7]: 96%
Activity [8]: 1.9%
Activity [9]: 8.1%
Activity [10]: 100%
Activity [11]: 100%
Activity [12]: 100%
Activity [13]: 99%
Activity [14]: 52%
Activity [15]: 59%
Activity [16]: 98%
Activity [17]: 100%
Activity [18]: 99%
Activity [19]: 85%
Activity [20]: 100%
Activity [21]: 37%
Activity [22]: 7.6%
Activity [23]: 92%
